# Shown are actives, neighbours in structure and some others; about 3.5% of the full set was active somewhere.
# MrgX1 antagonist: blocks BAM8-22 activation of human MrgX1 receptor. Q96LB2. MRGX1-HEK293 calcium flux, Fluo-4, BAM8-22 antagonism; hits give low values. B-score at 10 µM. hit rate 1.3% among 310,000;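 active = calcium-response B-score plate-corrected more than 3 library SD below zero, starting fluorescence within 5 deviations, no agonist response on first addition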;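 also: peak minus trough fluorescence over baseline after final BAM8-22 challenge near maximal dose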
# Target sequence (Q96LB2 whole entry, looked up): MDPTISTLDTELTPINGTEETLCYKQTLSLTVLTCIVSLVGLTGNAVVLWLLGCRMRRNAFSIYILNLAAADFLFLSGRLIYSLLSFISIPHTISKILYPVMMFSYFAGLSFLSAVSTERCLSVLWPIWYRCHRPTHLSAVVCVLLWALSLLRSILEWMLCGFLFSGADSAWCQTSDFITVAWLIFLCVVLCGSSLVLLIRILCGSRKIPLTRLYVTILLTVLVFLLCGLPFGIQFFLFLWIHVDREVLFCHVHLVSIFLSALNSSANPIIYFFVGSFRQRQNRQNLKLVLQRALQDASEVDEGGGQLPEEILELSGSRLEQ
# MrgX1 ag: human MrgX1 receptor agonism, primary screen; Q96LB2; MrgX1-HEK293 cells, Fluo-4 calcium fluorescence, agonist mode; hits give high values; B-score at 10 µM; hit rate 0.44% among 310,000;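 active = calcium response B-score plate-corrected fluorescence ratio at least 3 library SD, with starting fluorescence B-score inside 5 SD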
#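 Material: MrgX1-expressing HEK293 cells / Dosing: compound as first of three additions / Incubation: overnight seeding, then 1 h dark dye loading / Signal: Fluo-4 NW calcium fluorescence / Evaluation: B-scored fluorescence response ratio / Benchmarks: positive and negative control wells on each plate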
# RGS4 act: potentiators or activators of RGS4. HEK293 M3R/inducible RGS4, carbachol calcium flux Fluo4; hits give low values. B-score at 10 µM. hit rate 0.92% among 310,000. AID 463111;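 active = B-score of the integrated calcium signal more than 4 SD below the library mean, with starting fluorescence not abnormally high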;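 also: negative B-score means reduced calcium response which marks RGS4 activation or potentiation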
#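 Material: M3R-expressing HEK293 line, RGS4 induced by doxycycline | Schedule: Overnight RGS4 induction, 30 min dye load 37 °C, 20 min compound RT | Measured by: Fluo4 fluorescence kinetic imaging of calcium | Read-out: Integrated calcium ratio converted to B score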
# RGS4 block: human RGS4 inhibition | B-score at 10 µM | AID 463165 | P49798 | HEK293 M3R/RGS4 inducible, Fluo-4 calcium flux; hits give high values; triggered by carbachol at its EC20 | hit rate 0.45% among 310,000;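 active = B-score, a plate-corrected calcium signal, over three deviations above library mean, with baseline fluorescence within five deviations of library mean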;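 also: RGS4 expression induced by doxycycline in cells with stable M3 receptor; B-score is computed from the integrated fluorescence ratio over baseline after carbachol; higher B-score means a larger calcium signal and so more RGS4 inhibition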
# Target sequence (P49798 whole entry, looked up): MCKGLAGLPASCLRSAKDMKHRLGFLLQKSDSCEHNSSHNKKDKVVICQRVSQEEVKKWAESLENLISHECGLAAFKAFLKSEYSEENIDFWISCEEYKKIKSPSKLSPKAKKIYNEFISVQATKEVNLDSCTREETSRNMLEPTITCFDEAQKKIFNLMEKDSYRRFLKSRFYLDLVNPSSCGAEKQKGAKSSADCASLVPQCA
# MrgX1 PAM: allosterically activates human MrgX1 receptor signaling; AID 588675; MrgX1-HEK293, Fluo-4 calcium flux, FDSS; hits give high values; B-score at 10 µM; hit rate 0.63% among 310,000; Q96LB2;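 active = plate-corrected calcium response at least 3 library SD above typical, normal starting fluorescence, not activating the receptor alone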;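 also: compound read alongside a low EC10 to EC30 dose of BAM8-22 agonist; peak minus trough fluorescence over baseline measured at the second addition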
# The depositor's hits bear a star; i = inactive; . = not tested or not shown.
SMILES,MrgX1 antagonist,MrgX1 ag,RGS4 act,RGS4 block,MrgX1 PAM
C/C(CC(C)(C)C1CCCCC1)=N\NC(N)=S,-8.71*,i,i,i,i
Fc1ccccc1COc1ccc(Br)cc1CNCc1ccncc1,i,i,-9.58*,i,i
Cc1ccc(S(=O)(=O)N(C)C)cc1NC(=O)C(C)N(C)Cc1sccc1C (stereo not drawn),i,i,i,i,i
CCOc1ccc(C2C=C(c3ccccc3)Nc3ncnn32)cc1 (stereo not drawn),i,i,i,i,11.2*
Cc1ccc(S(=O)(=O)Oc2ccccc2/C=C2/SC(=O)NC2=O)cc1,i,26.9*,i,i,i
COc1ccc(NC(=O)c2ccc(Oc3ncccn3)cc2)cc1,i,i,i,i,i
CC(C)c1ccc(OCC(=O)NNC(=S)NC(=O)c2ccco2)c(Br)c1,i,i,-9.53*,i,i
NS(=O)(=O)c1ccc(CCNCc2cccnc2)cc1,i,i,i,i,i
CC1=C([N+](=O)[O-])C(c2ccc3c(c2)OCO3)N(C)C(=O)N1C (stereo not drawn),i,i,i,i,i
Cc1cccc(-n2c(N)c(-c3nc4ccccc4n3C)c3nc4ccccc4nc32)c1,i,i,-7.46*,i,i
Cc1cc(C(=O)NNC(=O)c2cccs2)nn1C(C)(C)C,-7.15*,i,i,i,i
Cc1cccc(NC(=O)c2ccc(COc3cccc4ccccc34)o2)n1,i,i,i,i,i
CC1CCN(C(=O)c2ccc3c(Cl)c4c(nc3c2)CCCC4)CC1,i,i,i,i,i
CC(=O)c1ccccc1Oc1cc(NN2CCCCC2)c([N+](=O)[O-])cc1[N+](=O)[O-],i,i,-8.28*,i,i
O=S(=O)(N/N=C1/CC(c2ccccc2)Oc2ccccc21)c1ccc(Br)cc1 (stereo not drawn),-6.75*,i,i,i,i
CC(=O)Oc1ccc(C23CC4CC(CC(C4)C2)C3)cc1C(=O)O,i,i,i,i,i
CNc1cc(CS(=O)c2ccccc2)nc(-c2ccccc2)n1 (stereo not drawn),i,i,i,i,i
CCOC(=O)c1c(C)[nH]c(C(=O)/C(C#N)=C/c2ccc(OCC)cc2)c1C,i,i,-7.58*,i,i
CN1CCc2c(sc(/N=C/c3cc(C(C)(C)C)ccc3O)c2C#N)C1,i,i,i,i,i
CCN(CC)c1ccc(/C=C(/C#N)C(=O)NCc2ccccc2)o1,i,i,i,i,7.02*
COc1cc(C(=O)N/N=C/c2ccc(OC(=O)c3cccc(C)c3)cc2)ccc1O,i,i,i,i,i
O=[N+]([O-])c1ccc(-c2ccc(/C=N/Nc3nc(NCc4ccccc4)nc(N4CCOCC4)n3)o2)cc1,i,i,i,i,13.2*
O=S(=O)(c1ccc(Cl)c(Cl)c1)c1snnc1-c1ccccc1,.,.,-7.3*,i,.
CNc1nc(N)nc(-c2cc(Cl)ccc2OC)n1,i,i,i,i,i
Cc1cc(Cl)ccc1OCC(=O)OCC(=O)N(CC(C)C)c1c(N)n(Cc2ccccc2)c(=O)[nH]c1=O,i,i,i,i,i
SMILES,MrgX1 antagonist,MrgX1 ag,RGS4 act,RGS4 block,MrgX1 PAM
COc1ccc(/C(C)=N/NC(=O)CNC(=O)c2cccnc2)c(OC)c1,i,i,i,i,i
Cc1ccc(NS(=O)(=O)c2cc([N+](=O)[O-])ccc2N/N=C/c2sc(N3CCOCC3)nc2-c2ccccc2)c(C)c1,-9.43*,i,i,i,i
Cc1ccc(C(=O)Nc2cccc(C(=O)NCc3ccccc3)c2)o1,i,i,i,i,i
Cn1c([N+](=O)[O-])cnc1N1CCN(c2nncs2)C1=O,i,i,i,i,i
CCN1C(=O)[C@H]2[C@@H](c3ccc(-c4ccc5c(c4)OCO5)cc3)N3CCC[C@@]3(C(=O)OC)[C@H]2C1=O,i,i,i,i,i
CC(C)(C)NC(=O)CN(C(=O)CCC(=O)Nc1nccs1)c1ccc(F)cc1,i,i,i,i,i
Cc1nc2ccccc2cc1OCc1ccc(Cl)cc1,i,i,i,i,i
CCCCCCc1cc2cc(C(=O)OCC)c(=O)oc2cc1O,-7.28*,i,i,i,i
O=C(N/N=C/c1ccc2c(c1)OCO2)C1CC1,-5.4*,i,i,i,i
Cc1nc2ccc(S(=O)(=O)NCC(=O)NCCc3ccc(Cl)cc3)cc2s1,i,i,i,i,i
O=C(O)c1cccc(-c2ccc(/C=c3/sc4nc5ccccc5n4c3=O)o2)c1,-12.2*,i,i,i,i
Cc1cc([N+](=O)[O-])ccc1NC(=O)C(C)N1CCN(c2ccccn2)CC1 (stereo not drawn),i,i,i,i,i
CSC1=NS(=O)(=O)c2c(C)nn(C)c2S1,i,i,i,i,i
NC(=O)c1nsc(C(=O)N(CC(=O)NCc2ccccc2)c2ccc(F)cc2)c1N,i,i,i,i,i
Cc1nc2nc(-c3cccs3)cn2nc1C,i,i,-7.03*,i,i
CC(=O)N1N=C(c2cccc(NS(=O)(=O)c3ccc(C)cc3)c2)CC1c1ccco1 (stereo not drawn),i,i,i,i,i
Cc1ccc(O)c(Sc2cc(C)ccc2O)c1,i,29.2*,i,i,i
O=[N+]([O-])c1ccc2[nH]c(O)c(N=NC3CS(=O)(=O)CC3O)c2c1 (stereo not drawn),i,i,i,i,i
O=C(/C=C/c1ccc(O)c(O)c1)NC(=O)c1ccccc1O,-7.75*,i,i,i,i
CCN(CC)c1ccc(CNc2ccc3c(c2)ncn3CC)cc1,i,i,i,i,i
Cc1cc(C(=O)Nc2ccc3[nH]ccc3c2)no1,i,i,i,i,i
O=C(NC(=S)NCCC1=CCCCC1)c1ccccc1Br,i,i,-7.29*,i,i

# Screening data from PubChem.
